Screens as filed in PubChem BioAssay.
Compounds with a hit are over-represented: about 2.9% of the library has one in this group of screens.
Mot1-301 SUMO = blocks SUMOylation pathway, rescuing yeast Mot1-301 growth | growth rescue, % at 18.8 µM | hit rate 1% among 320,000 | S. cerevisiae Mot1-301 growth rescue, ATP luminescence, 38.5C; percent above DMSO median, 100 means doubled;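 active = every valid replicate shows activation above 250% relative to neutral control wells; inactive = the rest, any valid replicate at or below 250%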;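 also: OY570 slx delta 5 strain wells were the positive control but not used for scaling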
VIM-2 inhibitor = inhibitors of Pseudomonas aeruginosa VIM-2 metallo-beta-lactamase. AID 1527. hit rate 0.89% among 290,000. inhibition, % at 5.6 µM. purified VIM-2, nitrocefin hydrolysis, epi-absorbance fluorescence;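 active = inhibition above the mean of all tested compounds plus 3 SD, cutoff set per screening run, cut at about 7.5% in these data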;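 also: red hydrolysis product quenches plate fluorescence so inhibitors raise well fluorescence; 0% = enzyme with DMSO and 100% = DMSO without enzyme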
NALP3 yeast inh = inhibitors of NALP3 inflammasome in yeast; inhibition, % at 10 µM; Yeast reconstituted NLRP3/ASC/caspase-1, beta-gal luminescence, 24 h; hit rate 0.39% among 330,000; AID 2825;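 active = inhibition of 50% or more; inactive = inhibition below 50%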;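 also: plate controls were induced DMSO wells for no effect and uninduced yeast grown without galactose for full effect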
IMP-1 inhibitor = blocks Pseudomonas aeruginosa IMP-1 metallo-beta-lactamase; purified IMP-1, nitrocefin hydrolysis, epi-absorbance fluorescence; inhibition, % at 5.6 µM; hit rate 0.45% among 290,000; AID 1556;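 active = inhibition above the mean plus 3 SD of all compounds in the same screening run, cut at about 4.5% in these data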;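 also: 0% = IMP-1 with DMSO and 100% = DMSO wells lacking enzyme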
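Assay system: purified recombinant IMP-1 beta-lactamase. Input: IMP-1 0.2 nM before substrate addition. Buffer or medium: Zinc- and detergent-supplemented HEPES buffer, pH 7.1. Schedule: 25 °C, 15 min preincubation, 25 min reaction. Signal: Epi-absorbance fluorescence, 480 nm excitation, 530 nm emission. Evaluation: percent inhibition from optical density relative to buffer-blank wells.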
NALP1 inh = blocks the NALP1 inflammasome reconstituted in yeast | hit rate 0.61% among 280,000 | inhibition, % at 10 µM | S. cerevisiae NALP1/ASC/caspase-1 growth, X-gal OD620, 72 h | AID 2071; in the data active = inhibition mostly above about 24%, no sharp cut-off; inactive = mostly below about 32%
PolyA inhibitor = inhibitors of polyadenylation in S. cerevisiae; S. cerevisiae SKY197-pL101 polyadenylation reporter, beta-gal luminescence; efflux-impaired pdr1/pdr3 knockout yeast; score 100 = 6 SD above DMSO; activity score, % at 12 µM; hit rate 0.02% among 300,000; AID 1875;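 active = lowest replicate activity score at least 50, where 100 means six control SD above control mean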;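 also: yeast exposed to compound for 9 h at 30 °C; higher score means more reporter readthrough which indicates perturbed polyadenylation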
The depositor's hits bear a star; u = inconclusive; x = no result given.

SMILES	Mot1-301 SUMO	VIM-2 inhibitor	NALP3 yeast inh	IMP-1 inhibitor	NALP1 inh	PolyA inhibitor
O=C(c1ccccc1)c1ccc(OCCCCN2CCCCC2)cc1	4	0	-3	0	3	9
Cc1ccc(Oc2ccc(NS(=O)(=O)c3cccc(C(=O)O)c3)cc2)cc1	-6	x	21	x	x	x
Cc1nc2ccccc2c2oc(C(=O)N3CC(C)CC(C)C3)cc12 (stereo not drawn)	26	9.8*	5	0	12	16
Cc1ccc(C(=O)N2CCN(C)CC2)cc1[N+](=O)[O-]	-9	-3	24	-4	-2	5
NC(=O)CSc1nc2sc3c(c2c2ncnn12)CCCC3	93	9.8*	12	0	4	-7
Cc1ccccc1N=C(NOCc1ccc(Cl)cc1Cl)c1nonc1N	17	-2	13	2	40*	-21
O=C(Nc1cccc(F)c1)OC(CN1CCCCC1)C(F)(F)F (stereo not drawn)	-2	-3	22	-2	-2	4
Cc1ccc(/C=C/c2ccc(=O)n(Cc3ccccc3Cl)n2)cc1	-6	0	30	-2	37*	-23
CCOC(=O)C(C(=O)OCC)C(C(=O)OCC)N1CCOCC1 (stereo not drawn)	381	1	12	-3	101*	u
COC(=O)c1ccccc1NC1=C/C(=N\S(=O)(=O)c2cccs2)c2ccccc2C1=O	-13	4	38	5.0*	11	-29
CCCCOc1ccc(CSC2=NCCN2)cc1[N+](=O)[O-]	139	1	11	-3	47*	13
Cc1ccc(N2CCCn3c2cc(C)c(C#N)c3=O)cc1Cl	8	7.8*	-3	-1	6	4
Cc1c(Cl)cccc1N1C(=O)CC(NNC(=O)c2ccc3c(c2)OCO3)C1=O (stereo not drawn)	7	x	18	x	x	x
Cc1ccc(CC2C(=O)N(c3cc(Cl)ccn3)C(=O)C2C)cc1 (stereo not drawn)	-17	0	4	13*	-9	-25
CCC(C(=O)Nc1ccsc1C(=O)OC)c1ccccc1 (stereo not drawn)	2	-2	11	-3	15	-8
CCOc1cc(C(=S)N2CCN(C)CC2)ccc1OCC(=O)N1CCCC1	277	4	16	0	6	-1
Cc1cccc(N2C(=O)CC(Sc3ccccc3C(=O)O)C2=O)c1 (stereo not drawn)	107	-2	18	-2	78*	-29
COc1cc(/C=N/NC(=O)c2ccc(F)cc2)ccc1OC(=O)c1ccco1	-10	-4	5	-2	-14	19
COC(=O)c1cnc(N2CCCN(S(=O)(=O)c3ccc(C(F)(F)F)cc3)CC2)nc1C(F)(F)F	-12	-3	-4	-4	7	3
CN(C)S(=O)(=O)Nc1ccc(NS(=O)(=O)N(C)C)c(S(=O)(=O)c2ccccc2)c1	-12	-5	16	-5	27*	22
CC(=O)Nc1ccc(N2C(=O)CSC2c2ccccc2)cc1 (stereo not drawn)	-2	-6	15	4.8*	-3	14
Cc1cc(C)nc(NC(=S)NC(=O)c2ccccc2)n1	1	8.4*	22	-3	-14	-12
COC(=O)c1c(NC(=O)CN2CCN(c3cccc(Cl)c3)CC2)sc(C)c1C	-19	-2	1	-4	23	4
CCOC(=O)N1CCN(C(=S)NC(=O)c2cncc(Br)c2)CC1	0	-6	4	5.4*	16	0
O=C(C1=C[C@H](c2csc3ccccc23)C[C@H](OCCCCO)O1)N1CCN(Cc2ccccc2)CC1	-11	-2	5	-2	30*	24
SMILES	Mot1-301 SUMO	VIM-2 inhibitor	NALP3 yeast inh	IMP-1 inhibitor	NALP1 inh	PolyA inhibitor
Cc1cccc(N2CCN(c3ccc4cc(S(=O)(=O)N5CCCCC5)ccc4n3)CC2)c1C	-6	-1	10	-2	1	-3
Cc1ccc2[nH]c(=O)c3cc(C(=O)NCC4CCCO4)sc3c2c1 (stereo not drawn)	253	-1	11	-2	2	7
Cc1ccccc1OCC(O)CN(Cc1ccccc1O)C1CCCCC1 (stereo not drawn)	11	0	3	-1	12	-1
CN(C)CCNc1ncnc2c1sc1nc(-c3ccccc3)c3c(c12)CCCC3	-18	1	9	-2	45*	-4
CCCN(C(=O)CSCC(=O)Nc1ccc(OC)cc1)c1c(N)n(Cc2ccccc2)c(=O)[nH]c1=O	-8	x	11	x	x	-3
O=C(OCc1cccc(C(F)(F)F)c1)c1cc(S(=O)(=O)N2CCOCC2)ccc1F	128	x	19	x	x	-5
CC(C)(C)OC(=O)N[C@@H](Cc1ccccc1)C(=O)N[C@@H](CO)[C@H](O)[C@@H]1C[C@@H]1C(=O)NC1CCCCC1	-20	x	-21	x	x	x
O=C(/C=C/c1ccc(F)cc1)c1ccccc1Br	-37	-1	15	-2	55*	-13
Clc1ccc(Cl)c(OCCN2CCCC2)c1	77	-2	23	-3	1	2
CN(C)c1ccc(NC(=O)c2cccc(N3C(=O)CCC3=O)c2)cc1	-9	-1	7	-2	40*	1
CC(=O)N1C(C(=O)O)CSC1c1ccc(C)cc1 (stereo not drawn)	14	x	7	x	42*	-12
COc1ccc(Cn2c(=O)c3cccnc3n(Cc3ccc([N+](=O)[O-])cc3)c2=O)cc1	4	-2	-20	1	32*	6
O=S(=O)(c1cccs1)N1CCN(c2ccccc2F)CC1	335*	-1	43	-3	-13	-2
Cc1oc2cc(O)ccc2c(=O)c1Oc1ccccc1	9	-2	7	-2	5	-12
CC1CCCC(NC(=O)COC(=O)/C=C/c2ccc([N+](=O)[O-])cc2)C1C (stereo not drawn)	30	x	-13	x	x	x
Cc1ccc2cc(CN(CCCN(C)C)C(=O)NCc3ccccc3)c(=O)[nH]c2c1C	12	7.8*	-7	-1	25	-4
O=C(Nc1ccnn1C1CCN(C(=O)c2cnsn2)CC1)c1cccc(F)c1	-11	-2	-5	0	1	25
COCCNc1ccc(-c2nn(C)c(=O)c3ccccc23)cc1[N+](=O)[O-]	1	2	13	-2	x	2
CC(C)(CO)NC(=O)C(Cc1ccccc1)N1C(=O)c2ccccc2C1=O (stereo not drawn)	214	-1	-2	-2	-23	5
CCc1cccc(NS(=O)(=O)c2ccc3c(c2)NC(=O)CC(=O)N3)c1	565	-4	6	-2	36*	22
CCOC(=O)c1cccc(C2=CC(=O)C[C@H](c3ccc(Cl)cc3)C2)c1	2	x	15	x	x	x
Cc1ccc(CNC(=O)c2cc3c(C)nc4ccccc4c3o2)cc1	-8	-2	19	-2	33	8
